Assay results as given in ChEMBL document CHEMBL1221368, “Identification of small molecule compounds with higher binding affinity to guanine deaminase (cypin) than guanine” (Bioorg Med Chem, 2010).

Substrate: Nc1nc2[nH]cnc2c(=O)[nH]1
Experiment: Activity at GDA by colorimetric assay
In short: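 Purified rabbit liver guanine deaminase, 8 × 10^-3 U, incubated with guanine at 2, 5, 7, 10, 12, 15, 17 and 20 µM plus inhibitor at 8 or 20 µM. Run in TBS (25 mM Tris-HCl, 137 mM NaCl, 2.7 mM KCl) at pH 7.4 and 25 °C. Guanine hydrolysis followed as OD change at 245 nm. Kinetic constants taken from Lineweaver–Burk plots (1/V vs 1/S).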

B1: Guanine deaminase (Homo sapiens), Q9Y2T3 (protein)
chain: MCAAQMPPLAHIFRGTFVHSTWTCPMEVLRDHLLGVSDSGKIVFLEEASQQEKLAKEWCFKPCEIRELSHHEFFMPGLVDTHIHASQYSFAGSSIDLPLLEWLTKYTFPAEHRFQNIDFAEEVYTRVVRRTLKNGTTTACYFATIHTDSSLLLADITDKFGQRAFVGKVCMDLNDTFPEYKETTEESIKETERFVSEMLQKNYSRVKPIVTPRFSLSCSETLMGELGNIAKTRDLHIQSHISENRDEVEAVKNLYPSYKNYTSVYDKNNLLTNKTVMAHGCYLSAEELNVFHERGASIAHCPNSNLSLSSGFLNVLEVLKHEVKIGLGTDVAGGYSYSMLDAIRRAVMVSNILLINKVNEKSLTLKEVFRLATLGGSQALGLDGEIGNFEVGKEFDAILINPKASDSPIDLFYGDFFGDISEAVIQKFLYLGDDRNIEEVYVGGKQVVPFSSSV
- Km: 11.2 µM
